# Source: ChEMBL document CHEMBL3779832, “Discovery of novel pyrrole-based scaffold as potent and orally bioavailable free fatty acid receptor 1 agonists for the treatment of type 2 diabetes” (Bioorg Med Chem, 2016)
# Active and inactive are the calls of the source. The rule behind the calls is not given here.
# Key:
# [1] = target: T1, Free fatty acid receptor 1 (Homo sapiens, UniProt O14842); assay: Agonist activity at human FFA1 expressed in CHO cells assessed as intracellular Ca2+ level at 100 nM measured for 90 secs by Fluo-4 AM-based FLIPR assay; type: functional, cell-based
# T1 sequence (O14842 whole entry): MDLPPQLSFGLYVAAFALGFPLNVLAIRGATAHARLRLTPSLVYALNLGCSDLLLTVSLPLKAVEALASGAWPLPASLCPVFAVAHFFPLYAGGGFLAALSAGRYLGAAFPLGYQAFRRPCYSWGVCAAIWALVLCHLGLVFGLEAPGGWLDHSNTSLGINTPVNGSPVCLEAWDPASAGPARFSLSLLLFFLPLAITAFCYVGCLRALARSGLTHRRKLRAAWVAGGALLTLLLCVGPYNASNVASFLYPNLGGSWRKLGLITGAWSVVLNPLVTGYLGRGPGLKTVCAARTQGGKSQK
# How it was run: (§1)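 CHO cells stably expressing human FFA1 (NM_005303), 15K cells/well, cultured overnight at 37 °C in 5% CO2. Cells were washed with HBSS, then loaded for 60 min at 37 °C with Fluo 4-AM 2.5 μg/mL, fatty acid-free BSA 0.1% and probenecid 2.5 mmol/L. Single screening concentration added and Ca2+ flux read on FLIPR Tetra for 90 s. Activity = (A−B)/(C−B)×100 against vehicle (B) and 10 μM γ-linolenic acid (C). Mean of three independent experiments.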
# [2] = target: T1, Free fatty acid receptor 1; assay: Agonist activity at human FFA1 expressed in CHO cells assessed as intracellular Ca2+ level at 300 nM measured for 90 secs by Fluo-4 AM-based FLIPR assay; type: functional, cell-based; how it was run: as §1
# Mus musculus [3] = assay: Toxicity in ICR mouse assessed as hypoglycemic effect at 15 mg/kg, po measured up to 180 mins; type: organism-based; details: in vivo, 3 h
# How it was run: (§2)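 Normal male ICR mice, 10 weeks, fasted overnight (12 h), n = 6 per group. Single oral dose in 0.5% CMC vehicle, no glucose load. Tail-tip blood glucose by test strips at 0, 30, 60, 90, 120 and 180 min after dosing. Mean ± SEM for six animals, Student's t-test.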
# [4] = target: T1, Free fatty acid receptor 1; assay: Agonist activity at human FFA1 expressed in CHO cells assessed as intracellular Ca2+ level measured for 90 secs by Fluo-4 AM-based FLIPR assay; type: functional, cell-based
# How it was run: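 Calcium flux in CHO cells stably expressing human FFA1, plated at 15K cells/well overnight, loaded 60 min at 37 °C with Fluo 4-AM (2.5 μg/mL), 0.1% fatty acid-free BSA and 2.5 mmol/L probenecid. Various concentrations added and read by FLIPR for 90 s. Response normalised to vehicle and 10 μM γ-linolenic acid. EC50 from concentration–response fit, mean of three independent determinations.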
# Mus musculus [5] = assay: Antihyperglycemic activity in STZ-induced type 2 diabetic C57BL/6 mouse model at 20 mg/kg, po administered as single dose 30 mins prior to glucose challenge measured up to 120 mins by OGTT; type: functional, organism-based
# How it was run: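 Male C57BL/6 mice fed 45%-fat diet for 4 weeks, given STZ 80 mg/kg i.p., then kept on high-fat diet another 4 weeks; fasting glucose ≥11.1 mmol/L counted as diabetic. After a 12 h fast, n = 6/group, oral dose in 0.5% CMC, then 2 g/kg glucose (20% solution) orally 30 min later. Tail blood at −30, 0, 15, 30, 45, 60, 120 min, read with glucose strips.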
# Mus musculus [6] = assay: Decrease in plasma glucose level in po dosed ICR mouse administered as single dose 30 mins prior to glucose challenge measured up to 120 mins by OGTT; type: functional, organism-based
# How it was run: (§3)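 Male ICR mice, 10 weeks old, fasted 12 h and randomized (n = 6/group). Single oral dose in 0.5% CMC (10 mL/kg), followed 30 min later by oral glucose 3 g/kg as a 30% solution. Tail-vein blood at −30, 0, 15, 30, 45, 60 and 120 min, glucose read with test strips. Mean ± SEM, two-tailed Student's t-test against vehicle.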
# Mus musculus [7] = assay: Toxicity in ICR mouse assessed as hypoglycemic effect at 80 mg/kg, po measured up to 180 mins; type: organism-based; details: in vivo, 3 h; how it was run: as §2
# Mus musculus [8] = assay: Decrease in plasma glucose level in ICR mouse at 20 mg/kg, po administered as single dose 30 mins prior to glucose challenge measured up to 120 mins by OGTT; type: functional, organism-based; how it was run: as §3
Activity [1],Activity [2],Compound,further results
38.2%,52.2%,O=C(O)CC1COc2cc(OCc3cccc(N4CCSCC4)c3)ccc21 (stereo unspecified),
62.6%,74.4%,Cc1cccc(C)c1-c1cccc(COc2ccc3c(c2)OCC3CC(=O)O)c1 (stereo unspecified),EC50 [4]: 38.4 nM
8.28%,25.9%,O=C(O)CC1COc2cc(OCc3cccc(N4CCS(=O)(=O)CC4)c3)ccc21 (stereo unspecified),
40.8%,,Cc1ccc(C)n1-c1cc(COc2ccc3c(c2)OCC3CC(=O)O)ccc1OCc1ccccc1 (stereo unspecified),
41.2%,55.7%,O=C(O)CC1COc2cc(OCc3cccc(N4CCOCC4)c3)ccc21 (stereo unspecified),

# The remaining lines, values behind:
Compound,Activity [1],Activity [2],further results
COc1ccc(Cl)cc1C(=O)NCCc1ccc(S(=O)(=O)NC(=O)NC2CCCCC2)cc1 [GLYBURIDE],,,Activity (Mus musculus [3]): Toxic
O=C(O)CC1COc2cc(OCc3cccc(N4CCCCC4)c3)ccc21 (stereo unspecified),34.6%,50.3%,
O=C(O)CC1COc2cc(OCc3cccc(-n4cccc4)c3)ccc21 (stereo unspecified),28.6%,41.9%,
Cc1cc(C(=O)N(C)C)c(C)n1-c1cccc(COc2ccc3c(c2)OCC3CC(=O)O)c1 (stereo unspecified),25.7%,,
Cc1ccc(C)n1-c1cccc(COc2ccc3c(c2)OCC3CC(=O)O)c1 (stereo unspecified),59.9%,71.3%,EC50 [4]: 46.9 nM
O=C(O)CC1COc2cc(OCc3cccc(N4CCCC4)c3)ccc21 (stereo unspecified),43.7%,56.3%,
CCOc1ccc(COc2ccc3c(c2)OCC3CC(=O)O)cc1-n1c(C)ccc1C (stereo unspecified),54.6%,,EC50 [4]: 61.2 nM
COc1ccc(COc2ccc3c(c2)OCC3CC(=O)O)cc1-n1c(C)ccc1C (stereo unspecified),63.8%,,Activity (Mus musculus [5]): Active; Activity (Mus musculus [6]): Dose-dependent effect; EC50 [4]: 34.7 nM; Activity (Mus musculus [7]): Non-toxic
COCc1cc(C)n(-c2cccc(COc3ccc4c(c3)OCC4CC(=O)O)c2)c1C (stereo unspecified),31.7%,,
Cc1cc(OCCCS(C)(=O)=O)cc(C)c1-c1cccc(COc2ccc3c(c2)OC[C@H]3CC(=O)O)c1,,,Activity (Mus musculus [5]): Active; Activity (Mus musculus [8]): Active
